The text below walks through data of PubChem BioAssay.

Activity calls are given as the source filed them.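 How the source made its calls, unless noted: active means viability loss from added drug above about 55%, and viability with drug at most 40%, in both replicates (limit read from the data, passing the limit was not always enough); inconclusive means both conditions met in only one replicate; inactive means neither replicate meets both conditions.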

A short description of test [1]: Her2 expression decrease, cell viability multiplex – SKBR3 breast tumor cells, AlphaScreen, ATP viability, primary screen (AID 461;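 active means Her2 level under about 52% in both replicate screens, with viability over 70% of control, limit read from the data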;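 on Her2 level: lower value means less Her2 protein in the cells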;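 on viability: percent of carrier control wells set as 100% viability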). To be noted: SKBR3 Her2 protein level, 18-24 h, measured here: SKBR3 viability, ATP luminescence, at 10 µM. In general terms: Bead proximity is the source of the signal in Alpha formats.
The target of test [2] is Receptor tyrosine-protein kinase erbB-2 (Homo sapiens) (UniProt P04626). The description is as above. To be noted: 18-24 h, at 10 µM, stronger effect = lower value.
A short description of test [3]: reduced viability of SK-BR-3 breast cancer cells – cell-based, 24 h, human, pilot screen (AID 572;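 active means viability at or below 10% of carrier control in both of two separate runs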;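 further: compound exposure lasted between 18 and 24 h rather than exactly 24 h; 100% = carrier-treated control wells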). As to conditions: SK-BR-3 viability, CellTiter-Glo luminescence, at 10 µM, stronger effect = lower value. For orientation: Cellular ATP, detected with luciferase, serves as a proxy for viable cell number.
A short description of test [4]: HUVEC growth inhibition – cell-based, human, primary screen (AID 575;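 active means viability at or below 30% in both replicate assays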;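 further: 100% = median of untreated cell wells with 0.1% DMSO on each plate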). To be noted: HUVEC proliferation, CellTiter-Glo luminescence, 72 h; at 10 µM; stronger effect = lower value. The method in brief: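 Test system: primary human umbilical vein endothelial cells. Quantity: 1250 cells/well. Compound: single 10 µM dose, 0.1% DMSO, from 5x medium stock. Timing: 72 h treatment at 37 °C. Detection: ATP-based CellTiter-Glo luminescent read. Benchmarks: vehicle and MePR control wells. Format: 384-well plates coated with collagen.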

Test [5] is described as follows: H69AR cell proliferation blockers – human, duplicate replicates, primary screen (AID 580;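 active means viability at or under a set limit in both replicates, limit being median viability minus 3 SD, cut at about 48% in these data, passing the limit was not always enough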;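 further: 100% = mean luminescence of untreated wells and 0% = no signal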). As to conditions: H69AR lung tumor cells viability, ATP luminescence, 72 h; at 10 µM; stronger effect = lower value.
Test [6] can be described thus: MRP1 drug-resistance reversers in H69AR cells – cell-based, doxorubicin co-treatment, pilot screen (AID 601). As to conditions: CellTiter-Glo, 72 h, at 10 µM; for differential viability (reversal): stronger effect = higher value.
Test [7] is described as follows: yeast transport mutant growth inhibition pilot in 384-well plates, post-Golgi transport modulator project (AID 636; in the data active means inhibition above about 31%). To be noted: absorbance 615 nm, about 18 h, stronger effect = higher value.
Test [8] is described as follows: growth suppression of yeast trafficking mutant, preliminary HTS, modulators of trafficking downstream of Golgi apparatus project, 1536-format plate, OD 615 nm (AID 637; in the data active means inhibition above about 30%). To be noted: yeast transport mutant growth, absorbance 615 nm, 18 h; stronger effect = higher value.
The mark [9] stands for this setting: H69AR cells + 2 uM doxorubicin, measured here: viability with 2 uM doxorubicin, stronger effect = lower value.
Where [10] appears, read: H69AR cells, compound alone cytotoxicity.

Receptor tyrosine-protein kinase erbB-2 (Homo sapiens), sequence (P04626 whole entry, looked up): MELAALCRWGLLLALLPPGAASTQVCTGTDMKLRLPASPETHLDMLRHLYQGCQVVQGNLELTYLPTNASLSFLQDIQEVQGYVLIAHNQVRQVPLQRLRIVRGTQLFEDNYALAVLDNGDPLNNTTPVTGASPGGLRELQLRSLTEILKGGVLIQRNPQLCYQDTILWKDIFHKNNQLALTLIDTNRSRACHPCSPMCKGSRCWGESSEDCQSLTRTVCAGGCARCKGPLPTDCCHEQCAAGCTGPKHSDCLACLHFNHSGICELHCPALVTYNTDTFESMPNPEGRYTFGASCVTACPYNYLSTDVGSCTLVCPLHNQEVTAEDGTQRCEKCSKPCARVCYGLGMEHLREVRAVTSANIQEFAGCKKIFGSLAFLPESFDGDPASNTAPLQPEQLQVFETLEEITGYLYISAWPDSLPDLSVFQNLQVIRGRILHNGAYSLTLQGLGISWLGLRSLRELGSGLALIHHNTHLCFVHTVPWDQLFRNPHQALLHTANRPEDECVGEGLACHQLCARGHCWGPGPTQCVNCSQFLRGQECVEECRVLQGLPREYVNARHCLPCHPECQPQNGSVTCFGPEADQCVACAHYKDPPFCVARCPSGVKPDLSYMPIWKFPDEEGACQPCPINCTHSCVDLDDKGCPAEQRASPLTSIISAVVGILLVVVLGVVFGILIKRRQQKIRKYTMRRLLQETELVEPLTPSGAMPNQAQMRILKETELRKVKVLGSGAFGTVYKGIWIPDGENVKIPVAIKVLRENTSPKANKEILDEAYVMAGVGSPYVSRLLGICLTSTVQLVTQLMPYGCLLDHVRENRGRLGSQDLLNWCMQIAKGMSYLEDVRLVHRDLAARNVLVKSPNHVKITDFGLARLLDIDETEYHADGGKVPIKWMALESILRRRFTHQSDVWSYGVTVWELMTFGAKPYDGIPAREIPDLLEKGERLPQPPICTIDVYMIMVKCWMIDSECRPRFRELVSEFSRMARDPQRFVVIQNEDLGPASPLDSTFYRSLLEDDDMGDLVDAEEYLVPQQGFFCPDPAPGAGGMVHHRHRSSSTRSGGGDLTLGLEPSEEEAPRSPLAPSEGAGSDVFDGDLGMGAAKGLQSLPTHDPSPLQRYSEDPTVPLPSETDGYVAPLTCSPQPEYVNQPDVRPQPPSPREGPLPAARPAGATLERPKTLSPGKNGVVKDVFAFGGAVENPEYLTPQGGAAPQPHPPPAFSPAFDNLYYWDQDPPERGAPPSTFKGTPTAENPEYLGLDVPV

For the molecule `CCCN1CCC(NC(=O)Nc2ccc(OC)c(OC)c2)CC1`, the viability (commonly a read-out of living cells in per cent, often relative to untreated cells) in test [1] is 124%; in test [3] it was 124% (inactive); in test [4] it was 111% (inactive); in test [5], 90.7% (inactive); in test [6] (setting [9]) it was 86.1%; in test [6] (setting [10]), 90.7%. Besides, in test [2], the Her2 level is 96.5% (inactive). For the same molecule, in test [6] (H69AR cells + 2 uM doxorubicin), the differential viability (reversal) was 4.61% (inactive). For the same molecule, the figures for the inhibition in test [7] and in test [8] were -1.69% (inactive) and -2.33% (inactive), respectively.

Turning to `CCOC(=O)C1CCN(c2c(N3CCCC(C(=O)OCC)C3)c(=O)c2=O)CC1` (stereo not given), the viability was 103% in test [1]; 103% (inactive) in test [3]; 97.1% (inactive) in test [4]; 96.9% (inactive) in test [5]; 100% in test [6] (setting [9]); 96.9% in test [6] (setting [10]). Also, the Her2 level in test [2] is 119% (inactive). Moreover, in test [6] (H69AR cells + 2 uM doxorubicin), the differential viability (reversal) is -3.29% (inactive). Besides, the inhibition (commonly the change of the read-out against control, counted positive when it falls) in test [7] is 2.31% (inactive); in test [8] it was -2% (inactive).

As to `CCc1nn2c(=O)cc(CSc3nc4sc5c(c4c(=O)n3C)CCCC5)nc2s1`, the viability in test [1] was 100%; in test [3] it was 100% (inactive); in test [4], 113% (inactive); in test [5] it was 90% (inactive); in test [6] (setting [9]), 89.6%; in test [6] (setting [10]) it was 90%. Moreover, in test [2], the Her2 level was 98% (inactive). In addition, in test [6] (H69AR cells + 2 uM doxorubicin), the differential viability (reversal) was 0.36% (inactive). Also, the results for the inhibition in test [7] and in test [8] were -0.65% (inactive) and 10% (inactive), respectively.

Regarding `CCOc1ccc(Cc2nn[nH]n2)cc1`, the viability in test [1] was 86.5%; in test [3], 86.5% (inactive); in test [4], 108% (inactive); in test [5] it was 101% (inactive); in test [6] (setting [9]), 96.3%; in test [6] (setting [10]) it was 101%. In addition, in test [2], the Her2 level is 84.5% (inactive). Further, the differential viability (reversal) in test [6] (H69AR cells + 2 uM doxorubicin) is 5.14% (inactive). The inhibition in test [7] was -5.89% (inactive); in test [8] it was -3.49% (inactive).

`O=C(O)CCCC(=O)Nc1ccc(Br)cc1C(=O)O`: the viability is 95.5% in test [1]; 95.5% (inactive) in test [3]; 93.8% (inactive) in test [4]; 96.8% (inactive) in test [5]; 82.4% in test [6] (setting [9]); 96.8% in test [6] (setting [10]). Moreover, the Her2 level in test [2] was 90% (inactive). Moreover, the differential viability (reversal) in test [6] (H69AR cells + 2 uM doxorubicin) is 14.4% (inactive). Moreover, the inhibition in test [7] is -0.53% (inactive); in test [8], -0.16% (inactive).

Take `Cc1ccc(CCNC(=O)C2CCN(S(=O)(=O)c3ccc4c(c3)CCC(=O)N4)CC2)cc1`: the viability in test [1] was 98.5%; in test [3], 98.5% (inactive); in test [4], 44.2% (inactive); in test [5], 79.9% (inactive); in test [6] (setting [9]) it was 69.3%; in test [6] (setting [10]) it was 79.9%. Moreover, the Her2 level in test [2] was 100% (inactive). Further, the differential viability (reversal) in test [6] (H69AR cells + 2 uM doxorubicin) was 10.6% (inactive). Besides, the inhibition in test [7] was -0.67% (inactive); in test [8] it was -6.07% (inactive).

As for `COc1cccc(OCc2nc3ccccc3[nH]2)c1`, the viability in test [1] is 86.5%; in test [3], 86.5% (inactive); in test [4], 101% (inactive); in test [5] it was 95.8% (inactive); in test [6] (setting [9]) it was 88.3%; in test [6] (setting [10]) it was 95.8%. In test [2], the Her2 level was 110% (inactive). Besides, the differential viability (reversal) in test [6] (H69AR cells + 2 uM doxorubicin) is 7.5% (inactive). The inhibition in test [7] is -0.51% (inactive); in test [8], -5% (inactive).

As for `CCNc1nc(N2CCOCC2)nc(N(c2ccccc2)c2ccccc2)n1`, the viability in test [1] is 80.5%; in test [3] it was 80.5% (inactive); in test [4], 62.2% (inactive); in test [5], 84.2% (inactive); in test [6] (setting [9]) it was 79.4%; in test [6] (setting [10]), 84.2%. Besides, the Her2 level in test [2] is 97% (inactive). Also, the differential viability (reversal) in test [6] (H69AR cells + 2 uM doxorubicin) was 4.78% (inactive). Further, the inhibition in test [7] was -3.55% (inactive); in test [8], -10% (inactive).

As to `CCOC(=O)CSC1=C(C#N)C(=O)NC2(CCCCC2)S1`, the viability in test [1] is 108%; in test [3], 108% (inactive); in test [4] it was 100% (inactive); in test [5], 108% (inactive); in test [6] (setting [9]) it was 95.9%; in test [6] (setting [10]), 108%. Besides, in test [2], the Her2 level is 106% (inactive). The differential viability (reversal) in test [6] (H69AR cells + 2 uM doxorubicin) is 12.1% (inactive). Also, the inhibition in test [7] was -6.16% (inactive); in test [8] it was -5.24% (inactive).

Take `CCOc1ccc2cc(C#N)c(SCC(=O)N3CCOCC3)nc2c1`: the viability in test [1] was 109%; in test [3] it was 109% (inactive); in test [4], 87.1% (inactive); in test [5] it was 74.6% (inactive); in test [6] (setting [9]) it was 42.8%; in test [6] (setting [10]), 74.6%. Also, the Her2 level in test [2] was 81.5% (inactive). Besides, the differential viability (reversal) in test [6] (H69AR cells + 2 uM doxorubicin) is 31.8% (inactive). Besides, the inhibition was -6.8% (inactive) in test [7] and 1.94% (inactive) in test [8].

For the molecule `Cn1c(SCc2nnc3n2CCCCC3)nc2ccccc21`, the viability in test [1] is 103%; in test [3], 103% (inactive); in test [4], 98.3% (inactive); in test [5], 98.2% (inactive); in test [6] (setting [9]), 94%; in test [6] (setting [10]), 98.2%. In test [2], the Her2 level was 98.5% (inactive). In addition, the differential viability (reversal) in test [6] (H69AR cells + 2 uM doxorubicin) was 4.2% (inactive). The inhibition in test [7] was -6.67% (inactive); in test [8], 2.54% (inactive).

Take `CCSc1nc2c(c(=O)n1CC)SC(C)C2` (stereo not given): the viability in test [1] is 102%; in test [3] it was 102% (inactive); in test [4], 111% (inactive); in test [5] it was 94.1% (inactive); in test [6] (setting [9]), 87.7%; in test [6] (setting [10]), 94.1%. In test [2], the Her2 level is 86.5% (inactive). For the same molecule, the differential viability (reversal) in test [6] (H69AR cells + 2 uM doxorubicin) was 6.39% (inactive). The inhibition in test [7] is -5.47% (inactive); in test [8], 6.07% (inactive).

On to `CCCn1c(=O)c2ccccc2n2c(SCCOc3ccccc3F)nnc12`, for which the viability is 72% in test [1]; 72% (inactive) in test [3]; 85.2% (inactive) in test [4]; 88.8% (inactive) in test [5]; 70.7% in test [6] (setting [9]); 88.8% in test [6] (setting [10]). The Her2 level in test [2] is 102% (inactive). In test [6] (H69AR cells + 2 uM doxorubicin), the differential viability (reversal) was 18.1% (inactive). Moreover, the inhibition in test [7] is 2.08% (inactive); in test [8], -6.72% (inactive).

Regarding `N#Cc1nc(-c2cccs2)oc1NCCc1ccccc1`, the viability in test [1] was 93.5%; in test [3] it was 93.5% (inactive); in test [4], 84.3% (inactive); in test [5], 102% (inactive); in test [6] (setting [9]), 83.4%; in test [6] (setting [10]), 102%. Moreover, the Her2 level in test [2] was 86.5% (inactive). Also, the differential viability (reversal) in test [6] (H69AR cells + 2 uM doxorubicin) is 18.3% (inactive). Besides, the results for the inhibition in test [7] and in test [8] were -1.18% (inactive) and 1.29% (inactive), respectively.

With `C=CCN1C(=O)C2(c3ccccc31)C1CCCC=C1C(C#N)=C(N)C2(C#N)C#N` (stereo not given), the viability in test [1] is 81%; in test [3], 81% (inactive); in test [4] it was 62.7% (inactive); in test [5], 76.4% (inactive); in test [6] (setting [9]), 90.3%; in test [6] (setting [10]) it was 76.4%. For the same molecule, in test [2], the Her2 level was 82% (inactive). For the same molecule, in test [6] (H69AR cells + 2 uM doxorubicin), the differential viability (reversal) was -13.9% (inactive). The inhibition was 2.53% (inactive) in test [7] and 26.8% (inactive) in test [8].
